In the EternaBench riboswitch data:

Tested on: MS2 coat protein
Assay: apparent Kd, MS2 coat protein; higher = weaker binding; RNA-MaP array; FMN 200 µM where present
Summary of the method: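 Designs on Illumina sequencing-chip clusters, transcribed by stalled E. coli RNA polymerase, were exposed to SNAP-549-labelled MS2 coat protein in doubling steps from 0.7 or 1.5 nM up to 3 µM, without and then with constant ligand. The buffer held 100 mM Tris-HCl pH 7.5, 80 mM KCl, 4 mM MgCl2, BSA, DTT, yeast tRNA and Tween-20. Apparent Kd values are medians of filtered per-cluster binding-curve fits to green signal normalised to red-channel RNA signal and control-cluster median Fmax.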

[1] = designed as: OFF switch for flavin mononucleotide, no ligand
[2] = ligand present: flavin mononucleotide, designed as: OFF switch for flavin mononucleotide
[3] = designed as: ON switch for flavin mononucleotide, no ligand
[4] = ligand present: flavin mononucleotide, designed as: ON switch for flavin mononucleotide

Sequence	apparent Kd [1]	apparent Kd [2]	apparent Kd [3]	apparent Kd [4]
AGAUAACAUGUAGGAUAUCGAGGCCUGAGGCCUCGAGAAGGACAUGAGGAUCACCCAUGUUUGCCGAGCAUGGAAUCCCGCACU	58.6 nM	425 nM	–	–
GGUACCAUCACAGGAUAUGCUUUCCUUUGGGAAGCAGAAGGGUGUAACAUGAGGAUCACCCAUGUGGUGCCAGGGCGUGGGCCC	–	–	212 nM	19.2 nM
CCAAUGUAAGGAUAUGACAAUGGUAUCUUCGGAUACCAUUGUCAGAAGGUACAUGAGGAUCACCCAUGUAUAAA	18.7 nM	41.1 nM	–	–
GGGUACAUCGGAGGAUAUCAUGUAAAUACAUGAGGAUCACCCAUGUCGAUGGAGACAUCGGAGAUUGAGAAGGACGAUGUACCG	–	–	320 nM	14 nM
GUUAAGGUAGGAUAUACGAGAAUAUAGGGUAGAUAUAUAACACAUGAGGAUCACCCAUGUAGAAGGACCAAUUG	33.8 nM	95.6 nM	–	–
GCUCGAUGCGCUGAGCACAUGAGGAUCACCCAUGUAAAUGGUCAGGAUAUUUACGUGCUUUAUGUAGAGAAGGGACUAUCGAGC	–	–	630 nM	59.4 nM
UAAACACCCUCAUGUGCCUGAGGACAUGAGGAUCACCCAUGUAAGGAUAUAGCCAUUAAAUCUAACUAGAAGGUAUAGGACAUC	925 nM	540 nM	–	–
GGAGCUACAACCGACGGAUAGAUGCAGGAUAUGCUCACAUGAGGAUCACCCAUGUGCUGAAACUGGCAGAAGGGUAUCACCGCC	–	–	7.83 nM	4.59 nM
GGAGGACAUCAAUACAUGAGGAUCACCCAUGUCGAAUGAUAUGAGGAUAUGCAUCGGAAAACGAUGUAGAAGGCAUAGUCCUCC	–	–	15.1 nM	6.06 nM
UCAUACAUGACAUGACAUGAGGAUCACCCAUGUCCAUGUUACAAGGAUAUGUACAUGAAACAUGUACAGAAGGUGUAUUGGACU	15.4 nM	29.4 nM	–	–
ACAUUGUUAGGAUAUGCUGCUCGUCACUUGCGUGAUGAGUAGCAGAAGGAACAUGAGGAUCACCCAUGUAAAAA	33.1 nM	44.3 nM	–	–
GUGUACAGAGGAUAUACAUGGGCAUGAAAACAUGCAUCUUCACAUGAGGAUCACCCAUGUAGAAGGCUGUACAC	24.6 nM	16.9 nM	–	–
GAGAAGUCAGGAUAUCCAUGGCGGCACUUGCGUGGUGGCGUGGAGAAGGGACAUGAGGAUCACCCAUGUAAAGG	165 nM	157 nM	–	–
GUCAUCUCAUGAGGAUAUGCUCGGGUUUCCCGAGCAGAAGGCAUGUCAUACAUGAGGAUCACCCAUGUUGACAUUAAGAUUGUA	–	–	4.78 nM	5.04 nM
CCGAAACCUCAGAAGGACCACAUGAGGAUCACCCAUGUCAAGCAAAACGGUAGGAUAUGAGGGAAAAGUCAAUAUACCCGACAG	–	–	11.3 nM	4.9 nM
AAGUCUGGACGAGGAUAUCAGUUGUAUCUAGAUUCAACAUGAGGAUCACCCAUGUUGCAAUAGGGUGAGAAGGCGUUUGGGCAA	–	–	79.9 nM	21.2 nM
GGAACUCAUGUAGGAUAUGCAUGGCGAAGCUACGCAGAAGGACAUGAGGAUCACCCAUGUUCUAGCGUCUGGAGACAGAUGCAA	174 nM	126 nM	–	–
UUAAUCAUGUAGAAGGACGGAUAUUAAGAGAACGUAGGAUAUACAGAAGACAUGAGGAUCACCCAUGUGAACAUGGUACAUAGG	241 nM	62.5 nM	–	–
CGAUAGUGUCGUUAUCCGUAGCGAACAUGAGGAUCACCCAUGUAGGAUAUGUUACUAAACUAGUAACAGAAGGGCGUGAGUCUU	129 nM	161 nM	–	–
UCUUGUGUUGAGGAUAUGCGCCGGCUCGCUGGCGCAGAAGGCGGCACAUGAGGAUCACCCAUGUCAGUUCGCGA	502 nM	60.8 nM	–	–
ACAUGAGGAUCACCCAUGUAAUGAUGGGUACUAUAUUAUUCGUAGGAUAUCGUUGUUAGUUUGUGCGAGAAGGACGAUUGCUUU	871 nM	1060 nM	–	–

Sequence	apparent Kd [1]	apparent Kd [2]	apparent Kd [3]	apparent Kd [4]
UAGUAUAAGGGCAUUACACAUGAGGAUCACCCAUGUACGUUAGAGGAUAUGCAUUACAGUUGAAAGUAGAAGGUUAGAGAAGGG	40.5 nM	46.5 nM	–	–
UCGAGUCAUGAGAAGGGCUGAUGUUACAUGAGGAUCACCCAUGUCAUGGGCAGGAUAUCAUUGACACGGCUGUACCUUUCUUAC	–	–	149 nM	29.4 nM
AGUUGUAAACAGAACAUGAGGAUCACCCAUGUGCUCUCGUGUAAGGAUAUACAUUCGUAUGGAAAGUAGAAGGUACUAAUUAUG	–	–	78.4 nM	78.7 nM
AAACAUGUCCGAGGAUAUCUGAGAUUAUUUUCAAGAGAAGGCGGACAUGAGGAUCACCCAUGUCUCUCCUCAUCAACUCCAAAU	8.61 nM	54.5 nM	–	–
UUUCCACAUGAGGAUCACCCAUGUGAGGAUAUGGAGCGCGACCGCGCGGUCGCGUACACCAGAAGGCGCAUGAU	31.9 nM	91 nM	–	–
UGAACUUCAGAGAAGGUCGAAUCGCAACGGUUCGAAGGAUAUCUGGAAACAUGAGGAUCACCCAUGUAACCGGGUGGAUGUCCU	56.8 nM	246 nM	–	–
GUACGUGGACAGAAGGCGACAUGAGGAUCACCCAUGUUGGCUCGGGUAUGACCAAUCCGCAUGAUCGAGGAUAUGUCUGCGGGC	199 nM	14.8 nM	–	–
UGGUACUAGGAAGGAUAUGGGAAGAUACAUGAGGAUCACCCAUGUUUAAGAAUGCCGAGAGGCAACUAGAAGGCCCUAGUACCU	–	–	596 nM	135 nM
CCCUCACAUGAGGAUCACCCAUGUCAGGAUAUCUAGUCAGACAGUGUAGCACUGCUGAAGAGAAGGGACGUAAA	16.9 nM	19.4 nM	–	–
AGAGUUUCGUUGUGACCCAUUCACAUGAGGAUCACCCAUGUAGAGGAUAUAAGUCACCACGGUACUUAGAAGGCUGCAGGUGUG	6.83 nM	12.5 nM	–	–
GGUACCAUCACAGGAUAUGCUAUCCUUUGGGUAGCAGAAGGGUGUAACAUGAGGAUCACCCAUGUGGUGCCAGGGCGUGAGCCC	–	–	496 nM	49.9 nM
AACGUCCUAGGAUAUACGCUGGGACUCGCCAUGUGGGCCCUACAUGAGGAUCACCCAUGUAGAAGGAGGACAUG	19.5 nM	12.9 nM	–	–
CGUUGAUGAGGAUAUCGAUGUUAGUACAUGAGGAUCACCCAUGUUAUCCAAGUGUCGGAUCGAGAAGGUAUUGGAC	320 nM	306 nM	–	–
CAGCUACCCAGUAUGGGUUUAUGUGCAGAAGGCCAGGUACAUGAGGAUCACCCAUGUAAAGAUAUGGAGGAUAUGUUAGUGAAU	–	–	17.9 nM	6.66 nM
UCCUUGUCCUGAGGAUAUCCGCGGUUCCCAAAAGGAGAAGGCAGGACAUGAGGAUCACCCAUGUACCCAGAGAACGUGCAGAGU	19.2 nM	129 nM	–	–
UUUAAUUUAAUUAAGAUCACAUGAGGAUCACCCAUGUAUAUAUAGGAUAUCAGCUCGAAUAGAGCUGAGAAGGAUAUAUACAUA	69.3 nM	36.2 nM	–	–
CGCAAACAUGAGGAUCACCCAUGUCAUUGUGGUCAAGGAUAUGGGUUCCUAAAUGGAACACCAGAAGGUGAAAAGA	–	–	164 nM	33.5 nM
AAUUAACAUGAGGAUCACCCAUGUCGUAUUAUGGGAGGAUAUACGUGGACCGUAGUCCGCGUAGAAGGCCUAAUUA	–	–	36.6 nM	18 nM
AUUUUAAUAUAGGAUAUCGAAUUUAUUAAUUAUCGAGAAGGAUAAACAUGAGGAUCACCCAUGUGGUAUCAUGG	210 nM	274 nM	–	–
CAUUAAUUAAUUAGUUUAUACAUACAGGAUAUGUUACAUGAGGAUCACCCAUGUUUACAUGGGAUACAGAAGGGUAAAUAAAGA	477 nM	310 nM	–	–
AUAUCACAUGAGGAUCACCCAUGUCAGGAUAUGAUACUAUGUACUUCGGUACAUAGUAUCAGAAGGGAUAUGAA	41.5 nM	69.9 nM	–	–
